In brackets after ≈: the same amount, converted by molar mass.
Experiments:
[1] = target: Cystic fibrosis transmembrane conductance regulator (Homo sapiens, UniProt P13569); assay: Inhibition of human wild-type CFTR expressed in FRT cells coexpressing YFP-H148Q assessed as inhibition of cAMP agonist-induced iodide influx after 45 mins by fluorescence plate-reader analysis; format: functional, cell-based
Kidney = assay: Inhibition of 8-Br-cAMP-induced renal cystogenesis in mouse embryonic kidney organ culture model after 5 days by inverted microscopic analysis; format: functional, tissue-based; conditions: 120 h
[2] = Metabolic stability of the compound in rat liver microsomes assessed as disappearance of compound after 30 mins by LC/MS analysis in presence of NADPH; format: ADME, Microsome; conditions: read-out: Drug metabolism
Method in brief: (§1)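 Compound at 5 µM was incubated with rat liver microsomes (1 mg protein/mL) in 100 mM potassium phosphate at 37 °C, with 0 or 1 mM NADPH. Samples were chilled, extracted with ethyl acetate, dried and taken up in mobile phase. Analysis was reverse-phase C18 LC/MS on a 5–95% acetonitrile gradient with negative ion detection.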

[3] = Solubility of the compound in aqueous phosphate buffer at pH 7.4; format: physicochemical
Method in brief: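 Solubility was measured in aqueous phosphate buffer at pH 7.4.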

Liver microsomes = assay: Metabolic stability of the compound in rat liver microsomes assessed as disappearance of compound after 30 mins by LC/MS analysis in absence of NADPH; format: ADME, Microsome; conditions: 0.5 h; method in brief: as §1
[4] = Solubility of the compound in albumin free saline; format: physicochemical; conditions: buffer

Cystic fibrosis transmembrane conductance regulator, sequence (P13569 whole entry): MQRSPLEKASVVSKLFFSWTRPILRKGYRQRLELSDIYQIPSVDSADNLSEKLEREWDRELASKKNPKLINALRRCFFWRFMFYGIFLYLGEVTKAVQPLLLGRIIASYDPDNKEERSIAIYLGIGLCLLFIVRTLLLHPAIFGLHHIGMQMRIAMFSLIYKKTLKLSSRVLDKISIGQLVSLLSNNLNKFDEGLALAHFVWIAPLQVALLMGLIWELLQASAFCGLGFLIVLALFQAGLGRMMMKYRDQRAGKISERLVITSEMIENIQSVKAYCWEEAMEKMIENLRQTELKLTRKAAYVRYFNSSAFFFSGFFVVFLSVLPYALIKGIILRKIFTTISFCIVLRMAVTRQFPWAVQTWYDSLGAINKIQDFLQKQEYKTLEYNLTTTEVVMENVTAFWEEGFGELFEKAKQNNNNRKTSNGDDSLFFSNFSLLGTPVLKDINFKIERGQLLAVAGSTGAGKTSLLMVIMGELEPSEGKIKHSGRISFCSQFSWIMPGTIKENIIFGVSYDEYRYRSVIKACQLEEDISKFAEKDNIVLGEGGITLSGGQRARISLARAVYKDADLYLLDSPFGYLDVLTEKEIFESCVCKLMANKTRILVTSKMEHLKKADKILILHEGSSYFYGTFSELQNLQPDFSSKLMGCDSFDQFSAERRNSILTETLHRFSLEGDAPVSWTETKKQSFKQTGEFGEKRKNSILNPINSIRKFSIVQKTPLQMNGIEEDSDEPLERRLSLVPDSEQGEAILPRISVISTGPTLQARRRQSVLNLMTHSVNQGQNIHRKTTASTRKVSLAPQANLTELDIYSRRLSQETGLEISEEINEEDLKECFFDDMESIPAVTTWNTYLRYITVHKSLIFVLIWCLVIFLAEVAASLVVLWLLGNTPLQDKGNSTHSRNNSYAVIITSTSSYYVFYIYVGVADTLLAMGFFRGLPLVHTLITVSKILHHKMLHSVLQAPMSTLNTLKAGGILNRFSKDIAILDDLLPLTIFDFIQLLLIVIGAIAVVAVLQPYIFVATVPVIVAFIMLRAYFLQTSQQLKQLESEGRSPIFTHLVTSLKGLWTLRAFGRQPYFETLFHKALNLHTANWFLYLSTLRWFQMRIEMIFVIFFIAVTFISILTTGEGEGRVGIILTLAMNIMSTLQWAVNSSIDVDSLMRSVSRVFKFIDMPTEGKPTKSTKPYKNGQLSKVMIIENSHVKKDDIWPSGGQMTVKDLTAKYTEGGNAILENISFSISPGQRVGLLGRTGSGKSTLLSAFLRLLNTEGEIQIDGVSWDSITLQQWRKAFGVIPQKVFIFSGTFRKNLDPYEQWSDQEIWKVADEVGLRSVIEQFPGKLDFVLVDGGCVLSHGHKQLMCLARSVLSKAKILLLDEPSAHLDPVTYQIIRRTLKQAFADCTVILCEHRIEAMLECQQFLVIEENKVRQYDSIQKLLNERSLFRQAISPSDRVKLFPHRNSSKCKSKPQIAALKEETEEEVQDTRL

SMILES | IC50 [1] | further results
Cn1c(=O)c2c(-c3ccccc3)n3c(c2n(C)c1=O)C(c1cc2ccccc2o1)Nc1ccccc1-3 (configuration not stated) | Not Active | –
CC(=O)N1c2ccccc2-n2c(-c3ccccc3)c3c(=O)n(C)c(=O)n(C)c3c2C1c1ccc(C)o1 (configuration not stated) | Not Active | –
Cn1c(=O)c2c(-c3ccccc3)n3c(c2n(C)c1=O)C(c1ccc(CO)o1)Nc1ccccc1-3 (configuration not stated) | Not Active | –
Cc1ccc(C2c3c4c(c(-c5ccccc5)n3-c3ccccc3N2C(=O)CCl)c(=O)n(C)c(=O)n4C)o1 (configuration not stated) | Not Active | –
Cn1c(=O)c2c(-c3ccccc3)n3c(c2n(C)c1=O)C(c1ccc(Br)o1)Oc1ccc(C(=O)O)cc1-3 (configuration not stated) | – | IC50 (Kidney): 100 nM; metabolised at 0.5 h [2]: < 5%; solubility [3]: 17 µM (≈ 9.32 µg/mL)
Cn1c(=O)c2c(-c3ccccc3)n3c(c2n(C)c1=O)C(c1ccc(-c2ccccc2)o1)Nc1ccccc1-3 (configuration not stated) | Not Active | –
Cc1ccc(C2c3c4c(c(-c5ccccc5)n3-c3ccccc3N2S(C)(=O)=O)c(=O)n(C)c(=O)n4C)o1 (configuration not stated) | Not Active | –
Cc1ccc(C2Nc3ccccc3-n3c(-c4ccccc4)c4c(=O)n(C)c(=O)n(C)c4c32)o1 (configuration not stated) | – | metabolised at 0.5 h [2]: 60%; Stability (Liver microsomes): Stable; solubility [4]: < 2 µM

Source: ChEMBL document CHEMBL1828512, “Potent, metabolically stable benzopyrimido-pyrrolo-oxazine-dione (BPO) CFTR inhibitors for polycystic kidney disease” (J Med Chem, 2011)
